Compounds with a hit are over-represented: about 4.8% of the library has one in this group of screens.
PAFAH1B3 inh: PAFAH1B3 (human) inhibition | Q15102 | actives 0.28% (n = 340,000) | recombinant PAFAH1B3, FP-rhodamine probe, fluorescence polarization | inhibition, % at 3.39 µM | AID 492972;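 active = inhibition above the screen-wide average of all tested compounds plus 3 SD, cut at about 25% in these data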;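 also: 0% = enzyme with DMSO only and 100% = wells lacking PAFAH1B3 protein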
pPAFAH inh: inhibitors of human plasma PAF acetylhydrolase (pPAFAH); inhibition, % at 3.39 µM; recombinant pPAFAH, FP-rhodamine probe fluorescence polarization; actives 1.5% (n = 330,000);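 active = inhibition above the mean inhibition across the screen plus 3 SD, cut at about 25% in these data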;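 also: inhibitors block binding of the rhodamine activity-based probe so polarization drops; 0% = enzyme with DMSO and 100% = wells lacking pPAFAH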
PAFAH2 inh: inhibitors of human PAFAH2; recombinant PAFAH2, FP-rhodamine activity probe, fluorescence polarization; inhibition, % at 3.39 µM; actives 0.99% (n = 340,000);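 active = inhibition above the mean over all tested compounds plus 3 SD, cut at about 30% in these data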;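 also: inhibitors block probe labeling of enzyme so polarization drops; 0% = enzyme with DMSO and 100% = wells lacking PAFAH2 protein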
PAFAH1B2 FP inh: blocks human PAF acetylhydrolase 1b catalytic subunit 2 | AID 492953 | P68402 | inhibition, % at 3.39 µM | actives 1.2% (n = 340,000) | recombinant PAFAH1B2, FP-rhodamine activity probe, fluorescence polarization;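 active = inhibition above the mean of all tested compounds plus 3 SD, cut at about 24% in these data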;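 also: 0% = enzyme with DMSO and 100% = wells lacking PAFAH1B2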
Target sequence (P68402 whole entry, looked up): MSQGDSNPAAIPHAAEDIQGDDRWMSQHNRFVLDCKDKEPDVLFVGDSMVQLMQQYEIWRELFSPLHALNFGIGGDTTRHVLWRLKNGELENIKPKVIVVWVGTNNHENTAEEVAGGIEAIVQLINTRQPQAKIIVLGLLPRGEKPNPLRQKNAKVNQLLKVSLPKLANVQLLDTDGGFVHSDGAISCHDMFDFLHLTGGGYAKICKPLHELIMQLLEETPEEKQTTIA
UCH37 inh: inhibitors of human deubiquitinating enzyme UCH37. Q9Y5K5. purified proteasome/UCH37, Ub-AMC cleavage fluorescence. inhibition, % (test concentration not listed). actives 0.33% (n = 330,000). AID 588478;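 active = mean inhibition over replicate wells above about 20%, limit read from the data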;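 also: 0% = compound-free wells with enzyme and 100% = wells lacking proteasome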
Target sequence (Q9Y5K5 whole entry, looked up): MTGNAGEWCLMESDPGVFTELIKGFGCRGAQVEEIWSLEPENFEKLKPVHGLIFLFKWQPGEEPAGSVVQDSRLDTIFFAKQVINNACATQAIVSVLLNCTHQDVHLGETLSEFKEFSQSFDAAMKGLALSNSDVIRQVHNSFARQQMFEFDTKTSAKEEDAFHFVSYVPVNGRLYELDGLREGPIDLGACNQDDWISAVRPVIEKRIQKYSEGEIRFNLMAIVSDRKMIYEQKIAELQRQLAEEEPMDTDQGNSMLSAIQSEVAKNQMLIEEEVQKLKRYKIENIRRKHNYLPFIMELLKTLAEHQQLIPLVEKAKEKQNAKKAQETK
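Material: Human UCH37 enzyme supplied as purified proteasome complex | Schedule: 30 min preincubation with enzyme, 25 min cleavage at room temperature | Detection: AMC fluorescence 355/460 nm | Measure: % inhibition of Ub-AMC cleavage fluorescence | Controls: Wells without proteasome as full block, compound-free enzyme plus substrate as uninhibited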
NR3A LBD binder: modulates the human NR3A ligand-binding domain | AID 1259313 | actives 2.5% (n = 340,000) | NR3A LBD differential scanning fluorimetry, Tm shift; 0% = protein alone, 100% = glycine-bound protein | Tm shift relative to glycine control, % at 25 µM;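 active = melting temperature shift of at least 10% of the positive control shift, at one fixed dose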
Active calls of the source: *; nt = not tested or not shown.

SMILES	PAFAH1B3 inh	pPAFAH inh	PAFAH2 inh	PAFAH1B2 FP inh	UCH37 inh	NR3A LBD binder
C=CCN1c2ccccc2[C@]23C[C@@H](C(=O)OC)N(C(=O)CC(C)C)C2=NC(C(=O)OC)=C(C(=O)OC)[C@H]13	-6	8	-4	7	3	-1
C#CCOCCOCCOCCNc1nc(N2CCN(C(=O)CCCCCCCCCCNC(=O)Cn3cc(C[C@@H](C)O)nn3)CC2)nc(N2CCN(C(=O)CCCCCCCCCCNC(=O)Cn3cc(C[C@@H](C)O)nn3)CC2)n1	-10	19	-6	-2	7	-5
CC(=NNC(=O)CN1CCN(S(=O)(=O)c2ccc(C)cc2)CC1)c1ccc(O)cc1	nt	nt	nt	nt	1	nt
NC(=S)NN=C1CCCCCCCCCC1	3	nt	7	28*	nt	-1
O=C(COc1cccnc1[N+](=O)[O-])N1CCN(S(=O)(=O)c2ccc3ccccc3c2)CC1	0	4	-3	-1	0	14*
O=C(Nc1ccc(S(=O)(=O)N2CCOCC2)cc1)c1ccc(Br)o1	5	5	2	5	4	26*
Cc1ccc(Nc2ccc(C(=O)O)cc2N)cc1	nt	28*	nt	nt	-7	-2
O=C(N/N=C/c1cccc(O)c1)c1cc(-c2ccccc2)nc2ccccc12	-5	-4	-8	-4	nt	15*
CN(C)S(=O)(=O)c1cccc(NC(=O)c2cccc(NS(=O)(=O)c3ccccc3)c2)c1	-7	4	-19	-2	nt	3
Cc1ccc(NC(=S)Nc2cc(-c3ccccc3)[nH]n2)cc1Cl	7	-17	-27	0	nt	24*
CC(NC(=O)C1CCCN(S(=O)(=O)c2cccs2)C1)c1ccccc1 (centres undefined)	1	6	7	11	8	2
Cc1ccc(/C=C2/C(=N)N3N=C(CC(=O)N4CCCC4)SC3=NC2=O)cc1	2	25*	8	6	14	-1
Cc1ccc(C(=O)c2ccccc2C(=O)OCC(=O)N2CCCC2)cc1	4	-7	1	1	-1	0
CC(=O)Nc1ccc(NC(=O)C(=O)NN=Cc2cccnc2)cc1	nt	nt	nt	nt	-13	nt
Cc1ccc(SCC(=O)OCC(=O)N(C)CC(=O)Nc2ccc(F)cc2)cc1	3	27*	-11	44*	0	5
CSC1=NSC2=NC(=O)/C(=C\c3coc4ccccc4c3=O)C(=N)N12	2	4	26	10	-12	6
O=C(N/N=C/c1cccc(O)c1)c1csc2ccccc12	-8	0	-7	4	nt	22*
COc1cc(C=NNC(=O)c2ccc(C)nc2)ccc1OC(=O)c1ccco1	nt	nt	nt	nt	8	nt
CC1=Nc2ccccc2/C1=C/c1c(N)n2c(S(=O)(=O)CC(C)C)nsc2nc1=O	-5	nt	10	14	6	16*
CC(=O)Nc1ccc(NC(=O)CC(C)=NNC(=O)C(=O)Nc2ccc(C)c(Cl)c2)cc1	nt	nt	nt	nt	2	nt
COc1ccc(CC(C)=NNC(=O)c2ccncc2)cc1	nt	nt	nt	nt	2	nt
C[C@@H]1CN([C@H](C)CO)C(=O)c2cc(NC(=O)Nc3ccc(C(F)(F)F)cc3)ccc2O[C@H]1CN(C)S(=O)(=O)c1cccs1	-91	-25	-75	-44	0	17*
O=[N+]([O-])c1ccc(Nc2ccccc2)nc1	5	-6	2	5	7	12*
Cn1c(=S)[nH]c2sc3c(c2c1=O)CCC(C(C)(C)C)C3 (centres undefined)	2	0	15	44*	nt	nt
NC(=NOC(=O)c1ccc2ccccc2c1)c1cccc([N+](=O)[O-])c1	nt	nt	nt	nt	5	nt
SMILES	PAFAH1B3 inh	pPAFAH inh	PAFAH2 inh	PAFAH1B2 FP inh	UCH37 inh	NR3A LBD binder
COc1cc(NC(=O)c2cccs2)c(OC)cc1NC(=O)Nc1ccc(F)cc1	8	nt	10	1	nt	25*
O=S(=O)(c1ccc(Br)cc1)N1CCn2c(nc3ccccc32)C1	8	0	8	29*	0	-3
O=C(O)C1Nc2ccc(OC(F)(F)F)cc2C2C=CCC12 (centres undefined)	nt	61*	nt	nt	nt	nt
S=C(NCCc1cccc(Cl)c1)NC1CCCCC1	13	nt	-2	3	3	12*
Cc1ccc(-n2c(Cc3cccn3C)nnc2SCC(=O)NCc2ccco2)cc1	3	29*	3	1	2	2
O=C(N/N=C/c1cccnc1)c1ccc(NC(=O)c2ccc(Cl)cc2)cc1	-1	2	-7	0	nt	14*
CC1(CC(=O)NN=Cc2ccc(-c3cccc(C(F)(F)F)c3)o2)OCCO1	nt	nt	nt	nt	-4	nt
O=C(Nc1ccccc1O)c1ccc2c(c1)C(=O)N(N1C(=O)c3ccccc3C1=O)C2=O	2	6	-34	1	4	2
CC(C)COc1ccc(-c2nn(-c3ccccc3)cc2C(=O)Nc2nccs2)cc1	-36	-22	-42	-21	5	10*
COc1cccc(C(=O)NN=Cc2ccc(Oc3ccc([N+](=O)[O-])cn3)c(OC)c2)c1	nt	nt	nt	nt	4	nt
Cc1ccc(C=NNC(=O)Cn2nnc(N)n2)cc1	nt	nt	nt	nt	5	nt
CCOC(=O)c1ccc(NC(=O)c2ccc(NC(=O)c3ccccc3)cc2)cc1	4	5	4	-6	0	30*
CC(=NNC(=O)C(C)Sc1ccccc1)C(C)(C)C (centres undefined)	nt	nt	nt	nt	-1	nt
Cc1cccc(CS(=O)(=O)Cc2ccc(C(=O)NCCc3ccccc3)o2)c1	8	29*	6	4	-3	0
COC(=O)c1ccc(C=NNC(=O)c2ccc(C)cc2Cl)cc1	nt	nt	nt	nt	2	nt
Cc1ccc(C=NNC(=O)c2nnn(-c3nonc3N)c2CN(C)C2CCCCC2)cc1	nt	nt	nt	nt	-2	nt
O=C(NNC(=S)NC(=O)C12CC3CC(CC(C3)C1)C2)c1ccncc1	3	2	12	45*	6	0
COc1cc(OC)c(OC)cc1C=NNC(=O)c1cc(-c2cccn2C)n[nH]1	nt	nt	nt	nt	-17	nt
COc1cccc(CNS(=O)(=O)c2cc(Br)cc3c2N(C(C)=O)C(C)C3)c1 (centres undefined)	1	0	1	0	5	12*
Cc1cc(C)nc(NC(=NCCc2c[nH]c3ccccc23)NC(=O)Nc2cccc([N+](=O)[O-])c2)n1	2	-5	-7	1	0	-12
CSc1nc2ccccc2cc1/C=C(\C#N)c1ccc(Cl)c(Cl)c1	-4	0	-12	1	-45	17*
Cc1cc(N/N=C/c2cccc(F)c2)nc(NCc2ccccc2)n1	0	2	15	2	nt	15*
Cc1ccc(NC(=O)Cn2nnc(C(=O)Nc3ccc(F)c(Cl)c3)c2N)cc1	-12	-11	-13	-14	1	32*
C/C(=N\Nc1ccc(C(F)(F)F)cc1[N+](=O)[O-])C1CC1	4	-2	2	-3	nt	14*
[O-][n+]1ccccc1/C=C/c1ccccc1	6	6	1	5	-18	0
Cc1c([N+](=O)[O-])cc(S(=O)(=O)Nc2ccc(-c3ccc(N4CCCC4)nn3)cc2)cc1[N+](=O)[O-]	2	29*	14	12	2	3
O=C(NCC1CCCO1)c1sc2ccccc2c1Cl (centres undefined)	2	2	15	1	5	11*
